Measurements: ChEMBL document CHEMBL2163205 (J Med Chem, 2012)
Values after ≈ are worked out from the molar mass of the structure shown. Active and inactive are the calls of the source. No cut-off for these calls is given here.

Assays:
[1] = biological target: Procathepsin L (Homo sapiens, UniProt P07711); assay: Inhibition of human recombinant CatL assessed as suppression of enzyme-mediated Z-Phe-Arg-AMC cleavage by QFRET assay
In short: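 Recombinant human Cat L at 0.1 nM final was preincubated with compound for 30 min, then Z-Phe-Arg-AMC (10 μM final) was added. QFRET cleavage was run 1 h at room temperature and stopped with acetic acid. Fluorescence read at ex 360/em 425 nm; IC50 by variable-slope nonlinear regression.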

[2] = Intrinsic clearance in human liver microsomes assessed as metabolic turnover
[3] = biological target: Cathepsin B (Homo sapiens, UniProt P07858); assay: Inhibition of human recombinant CatB assessed as suppression of enzyme-mediated Z-Arg-Arg-AMC cleavage by QFRET assay
In short: (§1)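 Recombinant human Cat B at 0.5 nM final was preincubated with compound for 30 min at room temperature. Z-Arg-Arg-AMC (100 μM final) was added in potassium phosphate buffer, pH 6.4, incubated 1 h, then stopped with acetic acid. Fluorescence read at ex 360/em 425 nm with background correction; IC50 by nonlinear regression.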

[4] = Oral bioavailability in Alderley Park Han Wistar rat at 2.0 mg/kg administered as single dose; format: ADME, organism-based; conditions: in vivo
In short: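 Fed male Alderley Park Han Wistar rats dosed po at 2.0 mg/kg as a suspension in 5% DMSO/95% HPMC/TWEEN; iv reference dose 2.0 mg/kg in 40% DMA/water. Single doses, at least two experiments of two animals each.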

[5] = Volume of distribution at steady state in Alderley Park Han Wistar rat at 2.0 mg/kg, po and 2.0 mg/kg, iv administered as single dose; format: ADME, organism-based; conditions: in vivo, read-out: Vdss
In short: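 Male Alderley Park Han Wistar rats, fed. Given single iv dose of 2.0 mg/kg as a solution in 40% DMA/water and single po dose of 2.0 mg/kg as a suspension in 5% DMSO/95% HPMC/TWEEN. At least two experiments, each with two animals.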

[6] = Intrinsic clearance in rat hepatocytes assessed as metabolic turnover measured per 10^6 cells; format: ADME, cell-based, Hepatocyte
In short: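 Intrinsic clearance from in vitro hepatocyte incubation, expressed in μL/min/10⁶ cells. Each value is the mean of at least n = 2 experiments.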

[7] = Fraction unbound in rat serum; format: ADME, cell-free
In short: (§2)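 Serum or plasma protein binding reported as percentage free. Each value is the mean of at least n = 2 experiments.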

[8] = Oral bioavailability in Beagle dog at 1.0 mg/kg administered as single dose; conditions: in vivo
[9] = in vivo; conditions: Beagle, dog, plasma, iv, 1 mg/kg
[10] = Fraction unbound in human serum; format: ADME, cell-free; in short: as §2
[11] = Half life in Alderley Park Han Wistar rat at 2.0 mg/kg, iv administered as single dose; conditions: in vivo
[12] = Lipophilicity, log D of the compound at pH 7.4; conditions: buffer
[13] = Volume of distribution at steady state in Beagle dog at 1.0 mg/kg, po and 1.0 mg/kg, iv administered as single dose; format: ADME, organism-based, Canis lupus familiaris; conditions: in vivo, read-out: Vdss
In short: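 Beagle dogs, fasted. Given single iv dose of 1.0 mg/kg as a solution in 10% DMSO/90% Sorensons and single po dose of 1.0 mg/kg as a suspension in 5% DMSO/95% HPMC/TWEEN. At least two experiments, each with two animals.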

[14] = biological target: Cathepsin S (Homo sapiens, UniProt P25774); assay: Inhibition of human recombinant CatS assessed as suppression of enzyme-mediated Z-Val-Val-Arg-AMC cleavage by QFRET assay
In short: as §1, with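 “S” for “B”, “Z-Val-Val-Arg-AMC” for “Z-Arg-Arg-AMC”, “AMC fluorescence” for “Fluorescence”, “nm;” for “nm with background correction;”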

[15] = in vivo; conditions: Alderley Park Han Wistar, rat, plasma, iv, 2 mg/kg
[16] = biological target: T1, Cathepsin K (Homo sapiens, UniProt P43235); assay: Inhibition of human recombinant CatK assessed as suppression of enzyme-mediated Z-Phe-Arg-AMC cleavage incubated for 1 hrs by QFRET assay
T1 sequence (P43235 whole entry): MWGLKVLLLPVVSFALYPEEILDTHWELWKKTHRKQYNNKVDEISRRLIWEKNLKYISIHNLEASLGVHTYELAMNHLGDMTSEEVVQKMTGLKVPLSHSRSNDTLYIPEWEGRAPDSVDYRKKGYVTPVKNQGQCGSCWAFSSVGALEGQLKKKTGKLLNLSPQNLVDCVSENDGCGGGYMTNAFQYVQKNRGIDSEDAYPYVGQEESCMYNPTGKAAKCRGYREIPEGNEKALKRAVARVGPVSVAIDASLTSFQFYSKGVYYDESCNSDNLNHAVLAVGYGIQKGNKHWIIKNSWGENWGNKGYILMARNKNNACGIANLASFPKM

[17] = Intrinsic clearance in rat liver microsomes assessed as metabolic turnover
[18] = Half life in Beagle dog at 1.0 mg/kg, iv administered as single dose; conditions: in vivo
[19] = Fraction unbound in dog serum; format: ADME, cell-free, Canis lupus familiaris; in short: as §2
[20] = Intrinsic clearance in human hepatocytes assessed as metabolic turnover measured per 10^6 cells
[21] = Intrinsic clearance in dog hepatocytes assessed as metabolic turnover measured per 10^6 cells
[22] = Aqueous solubility of the compound at pH 7.4; conditions: buffer
[23] = Fraction unbound at serum; format: ADME, cell-free; in short: as §2
[24] = species on record: Homo sapiens; assay: Selectivity ratio of IC50 for human recombinant CatS to IC50 for human recombinant CatK
In short: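 Quenched-FRET cleavage assays with in-house recombinant human enzymes at 0.5 nM final. Cat K used 50 μM Z-Phe-Arg-AMC at pH 5.5 (acetate/EDTA). Cat S used 100 μM Z-Val-Val-Arg-AMC at pH 6.4 (potassium phosphate). Compounds were preincubated 30 min at RT, then reacted 1 h, stopped with acetic acid and read at ex 360/em 425 nm. Twelve concentrations; IC50s from variable-slope nonlinear regression; ratio Cat S/Cat K.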

[25] = biological target: T2, Cathepsin K (Canis lupus familiaris, UniProt Q3ZKN1); assay: Inhibition of dog recombinant CatK assessed as suppression of enzyme-mediated Z-Phe-Arg-AMC cleavage by QFRET assay
T2 sequence (Q3ZKN1 whole entry): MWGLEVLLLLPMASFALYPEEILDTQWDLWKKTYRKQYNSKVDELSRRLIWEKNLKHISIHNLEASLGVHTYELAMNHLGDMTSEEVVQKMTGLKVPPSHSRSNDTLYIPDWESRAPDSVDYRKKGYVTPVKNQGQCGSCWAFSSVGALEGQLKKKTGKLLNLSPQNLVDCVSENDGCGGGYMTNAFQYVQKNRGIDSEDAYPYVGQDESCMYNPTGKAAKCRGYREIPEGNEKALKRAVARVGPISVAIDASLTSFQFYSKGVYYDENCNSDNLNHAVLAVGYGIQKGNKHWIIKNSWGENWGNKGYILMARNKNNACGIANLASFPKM
In short: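 Recombinant dog Cat K at 0.5 nM final was preincubated with compound for 30 min at room temperature. Z-Phe-Arg-AMC (15 μM final) was added in sodium acetate buffer, pH 5.5, and incubated 1 h at room temperature in the dark, then stopped with 7.5% acetic acid. Fluorescence read at ex 360/em 425 nm; IC50 by nonlinear regression.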

[26] = test system: Canis familiaris; assay: In-vivo inhibition of CatK in orally dosed Alderley Park Beagle dog assessed as reduction in CTX-1 level at 0.1 to 2 mg/kg, po qd by ELISA; format: functional, organism-based; conditions: Canis lupus familiaris
In short: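 Male Alderley Park Beagles (12−14 months, 14−17 kg) gavaged at 0.1, 0.3 or 2.0 mg/kg in 5% DMSO + 95% HPMC/Tween, 5 mL/kg, with dosing started at the same time of day. Jugular blood was clotted ≥1 h at room temperature and serum spun down. Serum CTX-1 was measured by CrossLaps ELISA; points are mean n = 2.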

Cathepsin S, sequence (P25774 whole entry): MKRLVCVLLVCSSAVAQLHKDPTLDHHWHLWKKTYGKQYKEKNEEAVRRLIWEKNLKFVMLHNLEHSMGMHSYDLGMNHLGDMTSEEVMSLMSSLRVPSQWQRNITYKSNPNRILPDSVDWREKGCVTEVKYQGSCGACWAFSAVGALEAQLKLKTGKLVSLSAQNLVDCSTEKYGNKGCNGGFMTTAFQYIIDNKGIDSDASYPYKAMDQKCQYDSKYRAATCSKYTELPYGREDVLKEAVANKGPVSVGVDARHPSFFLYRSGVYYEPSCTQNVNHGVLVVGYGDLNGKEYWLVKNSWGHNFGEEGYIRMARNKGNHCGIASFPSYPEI
Procathepsin L, sequence (P07711 whole entry): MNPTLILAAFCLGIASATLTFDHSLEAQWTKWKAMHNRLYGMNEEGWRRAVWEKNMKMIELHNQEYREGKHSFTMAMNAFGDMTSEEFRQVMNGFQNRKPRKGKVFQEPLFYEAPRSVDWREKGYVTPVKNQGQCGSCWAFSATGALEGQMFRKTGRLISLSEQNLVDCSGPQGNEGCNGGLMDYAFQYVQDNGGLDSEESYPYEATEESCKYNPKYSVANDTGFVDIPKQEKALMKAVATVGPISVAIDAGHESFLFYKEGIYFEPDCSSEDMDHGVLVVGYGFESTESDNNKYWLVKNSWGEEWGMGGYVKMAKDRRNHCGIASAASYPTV

SMILES | IC50 ([1]; read-out: IC50) [nM] | microsomal CLint [2] [µL/min/mg] | IC50 [3] [nM] | bioavailability [4] [%] | Vd [5] [L/kg] | fraction unbound [7] | bioavailability [8] [%] | fraction unbound [10] | logD [12] | Vd [13] [L/kg] | IC50 [14] [nM] | IC50 [16] [nM] | microsomal CLint [17] [µL/min/mg] | fraction unbound [19] | solubility [22] [µM] | IC50 [1] | other results
N#CC1(NC(=O)[C@@H]2CCCC[C@H]2C(=O)N2CCc3[nH]c4ccc(F)cc4c3C2)CC1 | > 40000 | 41 | 3520 | 3.8 | 2.3 | 0.16 | 82 | 0.14 | 3 | 1.2 | > 4000 | < 1 | > 250 | 0.13 | 580 (≈ 237 µg/mL) |  | hepatocyte CLint [6]: 126 µL/min/1e6 cells; clearance [9]: 10 mL/min/kg; half-life [11]: 0.6 h; clearance [15]: 63 mL/min/kg; half-life [18]: 1.8 h; hepatocyte CLint [20]: < 2.5 µL/min/1e6 cells; hepatocyte CLint [21]: 6.7 µL/min/1e6 cells
N#CC1(NC(=O)[C@@H]2CCCC[C@H]2C(=O)N2CCc3[nH]c4ncccc4c3C2)CC1 |  |  | > 2900 | 12 | 1.6 | 0.42 | 59 | 0.33 | 2.1 | 0.9 | > 4000 | 1 |  | 0.38 | 1500 (≈ 587 µg/mL) | Not Active | 
N#CC1(NC(=O)[C@@H]2CCCC[C@H]2C(=O)N2CCc3[nH]c4ccccc4c3C2)CC1 |  | 26 | > 2900 | 8.2 |  |  |  |  | 2.7 |  | > 4000 | 1 | 143 |  | 910 (≈ 355 µg/mL) | Not Active | fraction unbound [23]: 0.23
CN(C)C(=O)[C@@H]1CCCC[C@H]1C(=O)NCC#N | > 40000 | 5.1 | 9820 |  |  |  |  |  | < 0.5 |  | 3700 | 257 | < 2 |  | > 4600 |  | Ratio IC50 [24]: 14
COc1cccc2c3c([nH]c12)CCN(C(=O)[C@@H]1CCCC[C@H]1C(=O)NC1(C#N)CC1)C3 |  | 16 | > 2900 | 28 | 2.3 | 0.17 | 65 | 0.17 | 2.7 | 1.7 | > 4000 | < 1 | 67 | 0.22 |  | Not Active | clearance [9]: 10 mL/min/kg; IC50 [25]: 0.8 nM; inhibition [26]: Active; half-life [11]: 1 h; clearance [15]: 53 mL/min/kg; half-life [18]: 1.5 h; hepatocyte CLint [20]: 5.3 µL/min/1e6 cells; hepatocyte CLint [21]: 2.5 µL/min/1e6 cells
N#CC1(NC(=O)[C@@H]2CCCC[C@H]2C(=O)N2CCc3oc4ccccc4c3C2)CC1 |  |  |  | 0 |  |  |  |  | 3 |  |  | 25 | > 350 |  | 580 (≈ 227 µg/mL) |  | fraction unbound [23]: 0.12
CN1CCN(C(=O)[C@@H]2CCCC[C@H]2C(=O)NCC#N)CC1 | > 40000 | 7.9 | 7630 |  |  |  |  |  | -0.1 |  | 2070 | 37 |  |  | 3560 (≈ 1040 µg/mL) |  | hepatocyte CLint [6]: < 2 µL/min/1e6 cells
